Experimental findings from ChEMBL document CHEMBL1142192, “Natural polymorphisms in the human immunodeficiency virus type 2 protease can accelerate time to development of resistance to protease inhibitors” (Antimicrob Agents Chemother, 2007) are described below.

Holding throughout (assay type): functional, organism-based
For test [1], the system named is Human immunodeficiency virus 2. The test can be described thus: Antiviral activity against HIV2 isolate CBL20, CBL23, MVP15132 with 150V mutation in CBMCs. In a few lines: (§1)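 PI-selected variants were obtained by weekly culture passage with escalating drug, 0.05 μM rising to 0.25–10 μM, and phenotyped at week 38. Cord blood mononuclear cells were infected for 2 h and plated onto fivefold drug dilutions from 0.00064 to 10 μM at 37°C, 5% CO₂. Cells were refed with drug on day 3. Day-7 culture-fluid RT activity gave IC50. Means come from at least two experiments, each in duplicate. Fold change is relative to wild-type virus.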

Test [2] relates to Human immunodeficiency virus 1. The test can be described thus: Antiviral activity against wild type HIV1 in CBMCs. In short, it runs like this: (§2)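 Cord blood mononuclear cells were infected for 2 h with wild-type virus (HIV-1: subtype B clinical isolate 5512; HIV-2: isolates CBL-20, CBL-23, MVP-15132). Cells were plated onto fivefold drug dilutions (0.00064–10 μM) at 37°C, 5% CO₂, and refed with drug-containing medium on day 3. RT enzyme assay was run on day 7, and IC₅₀ fitted. Means of ≥2 independent experiments, each in duplicate.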

In test [3] the test system is Human immunodeficiency virus 2. The test can be described thus: Antiviral activity against HIV2 isolate CBL20, CBL23, MVP15132 with 182L mutation in CBMCs. In short, it runs like this: as §1
Test [4] relates to Human immunodeficiency virus 2. Description: Antiviral activity against HIV2 isolate CBL20, CBL23, MVP15132 with […] and L90M mutation in CBMCs. In short, it runs like this:
as §1

Test [5] deals with Human immunodeficiency virus 2. The test can be described thus: Antiviral activity against HIV2 isolate CBL20, CBL23, MVP15132 with […] and L99F mutation in CBMCs. In a few lines:
as §1

Test [6] deals with Human immunodeficiency virus 2. Description: Antiviral activity against wild type HIV2 in CBMCs. In short, it runs like this: as §2
Test [7] deals with Human immunodeficiency virus 1. The test can be described thus: Antiviral activity against HIV1 isolate 5512 with M36I/M and V82T mutation in CBMCs. In short, it runs like this: as §1
Test [8] has as its system Human immunodeficiency virus 2. The test can be described thus: Antiviral activity against HIV2 isolate CBL20, CBL23, MVP15132 with […] and […] mutation in CBMCs. In short, it runs like this:
as §1

Test [9] has as its system Human immunodeficiency virus 1. Description: Antiviral activity against HIV1 isolate 5512 with […] and M46L mutation in CBMCs. In a few lines: as §1
Test [10] has as its system Human immunodeficiency virus 2. Description: Antiviral activity against HIV2 isolate CBL20, CBL23, MVP15132 with 154M mutation in CBMCs. In short, it runs like this: as §1
The subject of test [11] is Human immunodeficiency virus 1. The test can be described thus: Antiviral activity against HIV1 isolate 5512 with D30N, […] and […] mutation in CBMCs. In a few lines: as §1
Test [12] relates to Human immunodeficiency virus 2. Description: Antiviral activity against HIV2 isolate CBL20, CBL23, MVP15132 with 182F mutation in CBMCs. In a few lines:
as §1

Test [13] relates to Human immunodeficiency virus 2. The test can be described thus: Antiviral activity against HIV2 isolate CBL20, CBL23, MVP15132 with V62A and L99F mutation in CBMCs. In short, it runs like this: as §1

For `Cc1c(O)cccc1C(=O)N[C@@H](CSc1ccccc1)[C@H](O)CN1C[C@H]2CCCC[C@H]2C[C@H]1C(=O)NC(C)(C)C` [NELFINAVIR], the IC50 – broadly, the concentration at which inhibition is half-maximal – was found to be 132 nM in test [1]; 14 nM in [2]; 106 nM in test [3]; 2560 nM in [4]; 2240 nM in test [5]; 64 nM in [6]. Further, the IC50 in test [7] was found to be 10 nM; in [8], 1750 nM; in [9] it was 31 nM; in test [10] it was 624 nM; in [11], 677 nM; in test [12], 244 nM. This compound came in with an IC50 in test [13] of 961 nM.

Take `Cc1cccc(C)c1OCC(=O)N[C@@H](Cc1ccccc1)[C@@H](O)C[C@H](Cc1ccccc1)NC(=O)[C@H](C(C)C)N1CCCNC1=O` [LOPINAVIR]: the IC50 in [1] worked out at 203 nM; in [2], 2 nM; in [3], 75 nM; in test [4], 524 nM; in [5] it was 414 nM; in test [6], 4 nM. Also, the IC50 was determined as 7 nM in test [7]; 375 nM in [8]; 1 nM in test [9]; 481 nM in test [10]; 145 nM in [12]; 496 nM in [13].

In the case of `CCC[C@@]1(CCc2ccccc2)CC(O)=C([C@H](CC)c2cccc(NS(=O)(=O)c3ccc(C(F)(F)F)cn3)c2)C(=O)O1` [TIPRANAVIR], the IC50 in test [1] was found to be 316 nM; in test [2], 92 nM; in test [3], 4440 nM; in test [4] it was 145 nM; in test [5], 2910 nM; in [6], 160 nM. Further, the IC50 in test [7] was determined as 192 nM; in test [8] it was 2030 nM; in [9], 42 nM; in [10], 1110 nM; in test [11], 1 nM; in test [12] it was 306 nM. The IC50 in [13] was found to be 524 nM.

On to `CC(C)CN(C[C@@H](O)[C@H](Cc1ccccc1)NC(=O)O[C@H]1CCOC1)S(=O)(=O)c1ccc(N)cc1` [AMPRENAVIR], for which the IC50 in test [1] was greater than 10000 nM; in test [2], 26 nM; in test [3] it was 528 nM; in test [4] it was greater than 10000 nM; in [5] it was greater than 10000 nM; in test [6] it was 440 nM. The IC50 in [7] was 3 nM; in test [8], greater than 10000 nM; in test [9] it was 116 nM; in test [10], greater than 10000 nM; in test [11], 19 nM; in [12] it was 965 nM. In test [13], the IC50 is 98 nM.

On to `CC(C)(C)NC(=O)[C@@H]1CN(Cc2cccnc2)CCN1C[C@@H](O)C[C@@H](Cc1ccccc1)C(=O)N[C@H]1c2ccccc2C[C@H]1O` [INDINAVIR], for which the IC50 in [1] was found to be 72 nM; in [2], 27 nM; in [3], 64 nM; in [4], 1110 nM; in test [5] it was 825 nM; in test [6] it was 16 nM. The IC50 was found to be 14 nM in test [7]; 388 nM in test [8]; 45 nM in test [9]; 236 nM in [10]; 25 nM in [11]; 544 nM in test [12]. For the same compound, half-maximal inhibition in test [13] (IC50) was put at 143 nM.
